Measured values: ChEMBL document CHEMBL4706497, “The structure-based optimization of δ-sultone-fused pyrazoles as selective BuChE inhibitors” (Eur J Med Chem, 2020)
The source made the active and inactive calls. The calls are words filed in the database; no cut-off is given here.

Tests used:
Cholinesterase [1] = biological target: T1, Cholinesterase (Equus caballus, UniProt P81908); assay: Inhibition of equine serum BuChE using butyrylthiocholine iodide as substrate preincubated with enzyme for 20 mins followed by addition of substrate and measured after 20 mins by DTNB reagent based Ellman's method; assay type: cell-free
T1 sequence (P81908 whole entry): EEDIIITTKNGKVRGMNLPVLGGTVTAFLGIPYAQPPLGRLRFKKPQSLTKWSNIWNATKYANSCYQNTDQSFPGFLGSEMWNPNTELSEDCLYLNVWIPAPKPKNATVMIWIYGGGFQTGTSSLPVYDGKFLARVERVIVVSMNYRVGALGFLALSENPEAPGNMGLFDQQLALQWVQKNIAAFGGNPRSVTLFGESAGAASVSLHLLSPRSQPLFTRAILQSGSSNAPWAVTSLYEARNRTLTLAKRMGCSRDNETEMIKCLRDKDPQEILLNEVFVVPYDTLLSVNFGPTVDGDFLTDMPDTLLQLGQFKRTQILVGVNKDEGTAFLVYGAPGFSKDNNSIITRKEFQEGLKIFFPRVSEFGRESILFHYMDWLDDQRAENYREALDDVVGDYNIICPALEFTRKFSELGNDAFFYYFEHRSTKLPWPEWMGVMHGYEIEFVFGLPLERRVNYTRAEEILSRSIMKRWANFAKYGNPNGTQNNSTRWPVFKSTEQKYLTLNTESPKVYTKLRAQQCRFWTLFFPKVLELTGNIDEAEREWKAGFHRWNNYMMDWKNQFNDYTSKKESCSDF
How it was run: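 Enzyme at 0.036 U/mL in 0.1 M phosphate buffer pH 8, preincubated with inhibitor 20 min at 37 °C. Then 0.5 mM butyrylthiocholine iodide and 0.35 mM DTNB added, and A410 read after 20 min. IC50 taken graphically from log concentration vs % inhibition curves. Mean ± SEM of at least three independent experiments.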

[2] = Octanol/Water partition coefficient, log P of the compound in PBS buffer at pH7.4 measured after 48 hrs by shake flask method; assay type: physicochemical; details: pH 7.4
How it was run: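 Shake-flask partition between equal volumes of n-octanol and PBS pH 7.4, pre-saturated by sonication and standing 24 h. Compound added, vessel sealed and shaken at 37 °C for 48 h to equilibrate, then phases analysed by HPLC.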

[3] = Antioxidant activity assessed as free radical scavenging activity at 100 uM measured after 2 hrs under dark conditions by DPPH assay relative to control; assay type: functional
How it was run: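 Each compound at 100 μM mixed with DPPH (140 μM) and incubated 2 h in the dark at 37 °C. Absorbance read at 520 nm. Reduction percentage = (1 − A_C/A₀) × 100%, with A_C and A₀ the absorbance with and without compound. Ascorbic acid served as standard.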

[4] = biological target: Cholinesterase (Equus caballus) (UniProt P81908); assay: Reversible inhibition of equine serum BChE using butyrylthiolcholine iodide as substrate at 0.02 to 0.08 uM by Lineweaver-Burk plot analysis; assay type: cell-free; details: dose 0.02-0.08 µM
Cholinesterase (Equus caballus), sequence (P81908 whole entry): as above
How it was run: (§1)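 Run under the standard Ellman conditions (0.036 U/mL enzyme, pH 8, 37 °C). Six butyrylthiocholine concentrations (0.1–1 mM) crossed with inhibitor at 0, 0.02, 0.04 and 0.08 μM. Lineweaver-Burk plots and secondary plots used for mode of inhibition and Ki. Reversibility tested by varying enzyme at 0–0.72 U/mL at each inhibitor concentration.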

Cholinesterase [5] = biological target: T1, Cholinesterase; assay: Mixed inhibition of equine serum BChE using butyrylthiolcholine iodide as substrate by Lineweaver-Burk plot analysis; assay type: cell-free; how it was run: as §1
L02 [6] = assay: Cytotoxicity against human L02 cells assessed as reduction in cell viability at 10 to 25 uM measured after 24 hrs by MTT assay; assay type: cell-based; details: l02, 24 h, dose 10-25 µM
How it was run: (§2)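 HepG2 and LO2 cells grown in DMEM with 10% FBS, penicillin/streptomycin, 37 °C, 5% CO2. Cells seeded at 1×10^4/well, cultured 24 h, then exposed 24 h to compound diluted in DMEM (range 1–50 μM). MTT 0.5 mg/mL added for 4 h, formazan dissolved in DMSO, OD read at 492 nm. Viability is given relative to medium-only blank (100%); three independent experiments.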

[7] = Selectivity for equine serum BuChE over recombinant electric eel AChE
[8] = Neuroprotective activity against H2O2 induced cytotoxicity in […] cells assessed as cell viability at 25 uM preincubated for 3 hrs followed by addition of H2O2 measured after 24 hrs by MTT assay; assay type: functional; details: PC-12, time 27 hrs, read-out: Activity
How it was run: (§3)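 PC12 cells seeded at 1×10^4/well and incubated overnight. Pretreated 3 h with compound (1–25 µM), then medium replaced with fresh medium containing compound plus 100 µM H2O2 for a further 24 h. Viability read by MTT (0.5 mg/mL, 4 h), formazan dissolved in DMSO, OD at 492 nm, corrected for blank.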

HepG2 [9] = assay: Cytotoxicity against human HepG2 cells assessed as reduction in cell viability at 10 to 25 uM measured after 24 hrs by MTT assay; assay type: cell-based; details: hepg2, 24 h, dose 10-25 µM; how it was run: as §2
PC-12 = assay: Neuroprotective activity against H2O2 induced cytotoxicity in […] cells assessed as cell viability preincubated for 3 hrs followed by addition of H2O2 measured after 24 hrs by MTT assay; assay type: functional, cell-based; details: dose 6.25-25 µM, time 27.0 hrs; how it was run: as §3
L02 [10] = assay: Cytotoxicity against human L02 cells assessed as reduction in cell viability at 50 uM measured after 24 hrs by MTT assay; assay type: cell-based; details: l02, 24 h; how it was run: as §2
[11] = Neuroprotective activity against H2O2 induced cytotoxicity in […] cells assessed as cell viability at […] uM preincubated for 3 hrs followed by addition of H2O2 measured after 24 hrs by MTT assay; assay type: functional; details: PC-12, time 27 hrs, read-out: Activity
[12] = biological target: Acetylcholinesterase (AChE) (Electrophorus electricus, UniProt O42275); assay: Inhibition of recombinant electric eel AChE using acetylthiocholine iodide as substrate at 20 uM preincubated with enzyme for 20 mins followed by addition of substrate and measured after 20 mins by DTNB reagent based Ellman's method; details: probe acetylthiocholine iodide, time 40 min
Acetylcholinesterase (AChE), sequence (O42275 whole entry): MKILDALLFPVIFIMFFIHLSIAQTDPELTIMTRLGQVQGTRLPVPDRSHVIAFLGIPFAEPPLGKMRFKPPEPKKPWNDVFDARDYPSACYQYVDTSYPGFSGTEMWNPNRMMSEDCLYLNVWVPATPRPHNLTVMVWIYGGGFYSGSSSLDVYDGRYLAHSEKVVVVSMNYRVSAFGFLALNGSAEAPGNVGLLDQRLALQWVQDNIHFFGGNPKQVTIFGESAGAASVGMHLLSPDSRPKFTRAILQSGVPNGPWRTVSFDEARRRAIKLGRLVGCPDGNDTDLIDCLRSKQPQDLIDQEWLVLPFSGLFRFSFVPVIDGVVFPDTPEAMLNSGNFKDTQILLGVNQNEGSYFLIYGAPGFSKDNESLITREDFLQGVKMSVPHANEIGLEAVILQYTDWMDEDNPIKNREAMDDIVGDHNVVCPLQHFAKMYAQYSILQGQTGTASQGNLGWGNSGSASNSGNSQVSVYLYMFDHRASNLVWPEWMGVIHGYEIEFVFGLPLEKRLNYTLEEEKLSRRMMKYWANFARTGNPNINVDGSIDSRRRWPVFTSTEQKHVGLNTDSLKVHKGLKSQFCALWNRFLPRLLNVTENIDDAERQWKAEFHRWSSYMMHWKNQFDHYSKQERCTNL
How it was run: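 Enzyme at 0.036 U/mL in 0.1 M phosphate buffer pH 8, preincubated 20 min at 37 °C with compound at 20 μM. Then 0.35 mM acetylthiocholine iodide and 0.35 mM DTNB added, and A410 read after 20 min. Percent inhibition compared with a no-inhibitor control.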

HepG2 [13] = assay: Cytotoxicity against human HepG2 cells assessed as reduction in cell viability at 50 uM measured after 24 hrs by MTT assay; assay type: cell-based; details: hepg2, 24 h; how it was run: as §2

Compound	IC50 (Cholinesterase [1])	inhibition [3]	further results
CN1CCN(Cc2nn(-c3ccccc3F)c3c2CCS(=O)(=O)O3)CC1	2170 nM		
CN(Cc1ccccc1)Cc1nn(-c2ccccc2F)c2c1CCS(=O)(=O)O2	80 nM		logD at 48 h [2]: 1.78
COc1ccc(-c2nn(-c3ccc(Cl)cc3)c3c2CCS(=O)(=O)O3)cc1	8780 nM		
O=S1(=O)CCc2c(-c3ccc(F)cc3)nn(-c3ccccc3F)c2O1	160 nM		
O=S1(=O)CCc2c(CCl)nn(-c3ccccc3Cl)c2O1	200 nM		
O=S1(=O)CCc2c(C3CC3)nn(-c3cccc(F)c3)c2O1	370 nM		
O=S1(=O)CCc2c(-c3ccc(Br)cc3)nn(-c3ccccc3Cl)c2O1	3690 nM		
CN(Cc1ccc(F)cc1)Cc1nn(-c2ccccc2F)c2c1CCS(=O)(=O)O2	40 nM	5.7%	
CN(Cc1ccc(Cl)cc1)Cc1nn(-c2ccccc2F)c2c1CCS(=O)(=O)O2	20 nM	6.1%	
COCCN(Cc1ccc(Cl)cc1)Cc1nn(-c2ccccc2F)c2c1CCS(=O)(=O)O2	90 nM	3.6%	
O=S1(=O)CCc2c(CN(CCO)Cc3cccc(Cl)c3)nn(-c3ccccc3F)c2O1	190 nM	4.7%	
Cc1ccc(CN(CCO)Cc2nn(-c3ccccc3F)c3c2CCS(=O)(=O)O3)cc1	170 nM	5.2%	
O=S1(=O)CCc2c(C3CC3)nn(-c3cccc(Cl)c3)c2O1	700 nM		
O=S1(=O)CCc2c(CN(CCO)Cc3ccc(F)cc3)nn(-c3ccccc3F)c2O1	8.3 nM	5.5%	logD at 48 h [2]: 2.42
COCCN(Cc1ccc(Br)cc1)Cc1nn(-c2ccccc2F)c2c1CCS(=O)(=O)O2	150 nM	4.8%	
CCN(Cc1ccccc1)Cc1nn(-c2ccccc2Cl)c2c1CCS(=O)(=O)O2	50 nM		
COc1ccc(CN(CCO)Cc2nn(-c3ccccc3F)c3c2CCS(=O)(=O)O3)cc1	260 nM	3.2%	
COCCN(Cc1ccc(F)cc1)Cc1nn(-c2ccccc2F)c2c1CCS(=O)(=O)O2	110 nM	6.3%	
O=S1(=O)CCc2c(CN(CCO)Cc3ccccc3)nn(-c3ccccc3Cl)c2O1	40 nM		
CCN(Cc1ccc(F)cc1)Cc1nn(-c2ccccc2F)c2c1CCS(=O)(=O)O2	70 nM	0.6%	
O=S1(=O)CCc2c(C3CC3)nn(-c3ccccc3F)c2O1	140 nM		logD at 48 h [2]: 2.09
O=S1(=O)CCc2c(CN3CCOCC3)nn(-c3ccccc3Cl)c2O1	410 nM		
O=S1(=O)CCc2c(CN(CCO)Cc3ccccc3)nn(-c3ccccc3F)c2O1	40 nM	5.4%	logD at 48 h [2]: 2.05
COCCN(Cc1ccccc1)Cc1nn(-c2ccccc2F)c2c1CCS(=O)(=O)O2	240 nM	2.3%	

Compound	IC50 (Cholinesterase [1])	inhibition [3]	further results
CCN(Cc1ccc(Cl)cc1)Cc1nn(-c2ccccc2F)c2c1CCS(=O)(=O)O2	40 nM	4.2%	
O=S1(=O)CCc2c(CN(CCO)Cc3cccc(F)c3)nn(-c3ccccc3F)c2O1	90 nM	5%	
O=S1(=O)CCc2c(CN(CCO)Cc3cccc(Br)c3)nn(-c3ccccc3F)c2O1	330 nM	0.8%	
O=S1(=O)CCc2c(-c3ccccc3)nn(-c3ccccc3F)c2O1	180 nM		
O=S1(=O)CCc2c(-c3ccc(Br)cc3)nn(-c3ccccc3F)c2O1	470 nM		
O=S1(=O)CCc2c(CCl)nn(-c3ccccc3F)c2O1	190 nM		
CN1CCN(Cc2nn(-c3ccccc3Cl)c3c2CCS(=O)(=O)O3)CC1	2220 nM		
O=S1(=O)CCc2c(-c3ccc(Cl)cc3)nn(-c3ccccc3Cl)c2O1	1580 nM		
CCN(Cc1ccccc1)Cc1nn(-c2ccccc2F)c2c1CCS(=O)(=O)O2	80 nM	1.8%	logD at 48 h [2]: 2
O=S1(=O)CCc2c(-c3ccc(F)cc3)nn(-c3ccccc3Cl)c2O1	130 nM		
O=S1(=O)CCc2c(C3CC3)nn(-c3ccccc3Cl)c2O1	180 nM		
O=S1(=O)CCc2c(CN3CCN(Cc4ccccc4)CC3)nn(-c3ccccc3Cl)c2O1	460 nM		
O=S1(=O)CCc2c(CN3CCN(Cc4ccccc4)CC3)nn(-c3ccccc3F)c2O1	680 nM		
O=S1(=O)CCc2c(CN(CCO)Cc3ccc(Br)cc3)nn(-c3ccccc3F)c2O1	7.7 nM	22.2%	inhibition [4]: Active; Ki (Cholinesterase [5]): 24 nM; logD at 48 h [2]: 1.93; Activity (L02 [6]): Non-Toxic; Selectivity Index [7]: > 2000; viability at 25 µM [8]: 49.6%; Activity (HepG2 [9]): Non-Toxic; Activity (PC-12): Dose-dependent effect; Activity (L02 [10]): 95.3%; viability at […] [11]: 40.9%; inhibition at 20 min, 20 µM [12]: 43.3%; Activity (HepG2 [13]): 82.8%
Cc1nn(-c2ccccc2F)c2c1CCS(=O)(=O)O2	1190 nM		
CCN(Cc1ccc(Br)cc1)Cc1nn(-c2ccccc2F)c2c1CCS(=O)(=O)O2	70 nM	12.9%	
O=S1(=O)CCc2c(CN(CCO)Cc3ccc(Cl)cc3)nn(-c3ccccc3F)c2O1	90 nM	10.2%	
CN(Cc1ccc(Br)cc1)Cc1nn(-c2ccccc2F)c2c1CCS(=O)(=O)O2	70 nM	0.2%	inhibition at 20 min, 20 µM [12]: 33.6%
O=S1(=O)CCc2c(-c3ccccc3)nn(-c3ccccc3Cl)c2O1	170 nM		
COc1ccc(CN(CCO)Cc2nn(-c3ccccc3F)c3c2CCS(=O)(=O)O3)cc1OC	560 nM	5.5%	
O=S1(=O)CCc2c(CN(CCO)Cc3ccc(Cl)cc3Cl)nn(-c3ccccc3F)c2O1	90 nM	1.8%	
O=S1(=O)CCc2c(-c3ccc(Cl)cc3)nn(-c3ccccc3F)c2O1	200 nM		
O=S1(=O)CCc2c(CN3CCOCC3)nn(-c3ccccc3F)c2O1	150 nM		
CN(Cc1ccccc1)Cc1nn(-c2ccccc2Cl)c2c1CCS(=O)(=O)O2	70 nM		
